Experimental data as given in the M2OR odorant receptor database.

Legend:
Conditions in all cases: stereoisomer not certain
[1] = target: T1, OR51I2 (Homo sapiens) (UniProt Q9H344)
T1 sequence (whole entry): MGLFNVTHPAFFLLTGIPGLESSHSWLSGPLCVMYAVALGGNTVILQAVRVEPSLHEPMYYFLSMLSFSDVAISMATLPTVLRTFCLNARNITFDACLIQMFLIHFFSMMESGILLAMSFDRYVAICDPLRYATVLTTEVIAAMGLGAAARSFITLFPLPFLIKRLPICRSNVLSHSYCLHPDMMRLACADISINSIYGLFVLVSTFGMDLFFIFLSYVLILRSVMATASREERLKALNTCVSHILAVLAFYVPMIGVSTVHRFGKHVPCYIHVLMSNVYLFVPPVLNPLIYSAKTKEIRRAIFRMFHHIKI
Procedure, shortened: (§1)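 Each receptor–molecule pair is labelled responsive or non-responsive (inactive) according to whether the original authors judged the measured signal statistically different from baseline. The data were taken from the main text and supplementary material of published papers and checked for typos and inconsistencies. Assay methods differed by source, with transient luciferase assays in mammalian cell lines being common.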

[2] = target: T2, OR51J1 (Homo sapiens) (UniProt Q9H342)
T2 sequence (whole entry): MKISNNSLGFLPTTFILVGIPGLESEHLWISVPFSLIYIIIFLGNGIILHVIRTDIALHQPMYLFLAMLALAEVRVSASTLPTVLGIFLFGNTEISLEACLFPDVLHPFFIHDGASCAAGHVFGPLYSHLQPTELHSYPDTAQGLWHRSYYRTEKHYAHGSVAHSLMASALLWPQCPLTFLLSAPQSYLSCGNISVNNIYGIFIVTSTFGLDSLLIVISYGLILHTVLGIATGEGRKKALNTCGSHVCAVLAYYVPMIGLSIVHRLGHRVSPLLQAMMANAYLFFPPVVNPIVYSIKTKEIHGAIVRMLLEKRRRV
Procedure, shortened: as §1

[3] = target: T3, OR51L1 (Homo sapiens) (UniProt Q8NGJ5)
T3 sequence (whole entry): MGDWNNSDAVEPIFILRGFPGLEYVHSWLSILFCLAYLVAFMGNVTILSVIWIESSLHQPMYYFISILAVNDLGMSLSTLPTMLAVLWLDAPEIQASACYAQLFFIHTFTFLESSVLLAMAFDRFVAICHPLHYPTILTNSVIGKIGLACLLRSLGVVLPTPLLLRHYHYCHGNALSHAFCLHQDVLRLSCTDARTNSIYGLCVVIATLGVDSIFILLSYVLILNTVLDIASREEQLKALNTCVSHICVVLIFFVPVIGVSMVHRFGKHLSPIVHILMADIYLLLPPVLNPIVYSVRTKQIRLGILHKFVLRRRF
Procedure, shortened: as §1

[4] = target: T4, OR51M1 (Homo sapiens) (UniProt Q9H341)
T4 sequence (whole entry): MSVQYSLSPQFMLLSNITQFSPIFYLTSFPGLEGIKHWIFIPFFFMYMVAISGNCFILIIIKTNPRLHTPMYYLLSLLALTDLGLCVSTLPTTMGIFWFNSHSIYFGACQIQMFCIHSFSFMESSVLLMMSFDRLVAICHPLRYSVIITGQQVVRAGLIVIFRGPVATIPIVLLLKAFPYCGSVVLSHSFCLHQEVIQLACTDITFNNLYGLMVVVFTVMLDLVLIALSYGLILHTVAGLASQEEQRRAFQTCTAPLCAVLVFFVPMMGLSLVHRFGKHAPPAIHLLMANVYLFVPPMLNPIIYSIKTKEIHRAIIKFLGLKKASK
Procedure, shortened: as §1

[5] = target: T5, OR51Q1 (Homo sapiens) (UniProt Q8NH59)
T5 sequence (whole entry): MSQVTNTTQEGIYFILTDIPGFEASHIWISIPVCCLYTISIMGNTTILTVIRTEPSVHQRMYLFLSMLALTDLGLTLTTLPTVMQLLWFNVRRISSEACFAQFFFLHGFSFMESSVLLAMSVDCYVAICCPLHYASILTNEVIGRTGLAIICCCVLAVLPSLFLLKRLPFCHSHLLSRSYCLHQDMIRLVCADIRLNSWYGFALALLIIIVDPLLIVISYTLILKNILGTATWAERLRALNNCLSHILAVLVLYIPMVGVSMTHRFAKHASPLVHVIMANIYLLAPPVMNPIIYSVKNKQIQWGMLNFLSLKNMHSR
Procedure, shortened: as §1

[6] = target: T6, OR51S1 (Homo sapiens) (UniProt Q8NGJ8)
T6 sequence (whole entry): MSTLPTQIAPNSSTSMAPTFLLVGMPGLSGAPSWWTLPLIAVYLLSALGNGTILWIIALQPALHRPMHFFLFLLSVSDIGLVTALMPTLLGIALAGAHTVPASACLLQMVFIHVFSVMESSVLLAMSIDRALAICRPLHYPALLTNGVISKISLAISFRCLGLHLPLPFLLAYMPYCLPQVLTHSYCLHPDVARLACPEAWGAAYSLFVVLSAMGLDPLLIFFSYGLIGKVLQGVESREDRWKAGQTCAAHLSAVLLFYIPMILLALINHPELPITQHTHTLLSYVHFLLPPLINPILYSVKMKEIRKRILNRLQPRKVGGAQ
Procedure, shortened: as §1

[7] = target: T7, OR51T1 (Homo sapiens) (UniProt Q8NGJ9)
T7 sequence (whole entry): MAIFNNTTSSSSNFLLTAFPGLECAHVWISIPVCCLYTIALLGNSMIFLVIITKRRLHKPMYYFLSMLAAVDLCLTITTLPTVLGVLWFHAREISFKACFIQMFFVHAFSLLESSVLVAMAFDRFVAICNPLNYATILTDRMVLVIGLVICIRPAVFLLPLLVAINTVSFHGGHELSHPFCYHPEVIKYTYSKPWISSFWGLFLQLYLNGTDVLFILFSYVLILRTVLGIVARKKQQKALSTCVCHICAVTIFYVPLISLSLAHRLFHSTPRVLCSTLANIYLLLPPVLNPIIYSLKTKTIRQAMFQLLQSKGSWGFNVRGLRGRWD
Procedure, shortened: as §1

[8] = target: T8, OR51V1 (Homo sapiens) (UniProt Q9H2C8)
T8 sequence (whole entry): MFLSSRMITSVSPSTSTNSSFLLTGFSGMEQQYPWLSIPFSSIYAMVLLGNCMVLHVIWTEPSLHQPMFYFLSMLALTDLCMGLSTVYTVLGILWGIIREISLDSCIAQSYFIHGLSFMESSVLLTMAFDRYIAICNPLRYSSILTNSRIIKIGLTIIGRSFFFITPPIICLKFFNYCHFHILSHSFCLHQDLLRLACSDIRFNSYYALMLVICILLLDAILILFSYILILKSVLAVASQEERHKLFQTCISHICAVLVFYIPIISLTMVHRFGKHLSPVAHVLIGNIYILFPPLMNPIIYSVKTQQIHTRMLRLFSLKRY
Procedure, shortened: as §1

[9] = target: T9, OR52A1 (Homo sapiens) (UniProt Q9UKL2)
T9 sequence (whole entry): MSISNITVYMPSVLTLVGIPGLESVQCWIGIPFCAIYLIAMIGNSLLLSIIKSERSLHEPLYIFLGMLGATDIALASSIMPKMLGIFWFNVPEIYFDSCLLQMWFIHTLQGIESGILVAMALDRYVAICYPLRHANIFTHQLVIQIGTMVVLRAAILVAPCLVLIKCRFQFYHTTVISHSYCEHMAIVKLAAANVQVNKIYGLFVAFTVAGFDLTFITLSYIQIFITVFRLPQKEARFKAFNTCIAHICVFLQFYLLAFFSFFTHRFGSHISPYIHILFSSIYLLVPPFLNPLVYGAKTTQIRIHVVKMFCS
Procedure, shortened: as §1

[10] = target: T10, OR52A4P (Homo sapiens) (UniProt A6NMU1)
T10 sequence (whole entry): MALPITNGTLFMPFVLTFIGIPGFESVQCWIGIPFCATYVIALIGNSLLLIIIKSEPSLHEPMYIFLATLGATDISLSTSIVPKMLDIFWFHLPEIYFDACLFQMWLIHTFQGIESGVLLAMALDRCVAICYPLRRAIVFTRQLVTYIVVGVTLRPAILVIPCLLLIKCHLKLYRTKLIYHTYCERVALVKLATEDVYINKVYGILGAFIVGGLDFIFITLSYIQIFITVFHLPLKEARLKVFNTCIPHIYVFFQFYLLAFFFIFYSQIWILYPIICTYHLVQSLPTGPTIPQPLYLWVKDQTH
Procedure, shortened: as §1

[11] = target: T11, OR52A5 (Homo sapiens) (UniProt Q9H2C5)
T11 sequence (whole entry): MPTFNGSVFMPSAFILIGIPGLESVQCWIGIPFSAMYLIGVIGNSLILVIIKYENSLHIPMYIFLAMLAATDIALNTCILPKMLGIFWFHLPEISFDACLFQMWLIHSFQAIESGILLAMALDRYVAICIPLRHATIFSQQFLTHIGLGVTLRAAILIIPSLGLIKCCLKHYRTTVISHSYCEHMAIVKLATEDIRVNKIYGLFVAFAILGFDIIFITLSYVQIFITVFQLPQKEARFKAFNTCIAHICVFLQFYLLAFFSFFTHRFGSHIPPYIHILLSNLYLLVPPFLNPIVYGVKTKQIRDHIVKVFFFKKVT
Procedure, shortened: as §1

[12] = target: T12, OR52B2 (Homo sapiens) (UniProt Q96RD2)
T12 sequence (whole entry): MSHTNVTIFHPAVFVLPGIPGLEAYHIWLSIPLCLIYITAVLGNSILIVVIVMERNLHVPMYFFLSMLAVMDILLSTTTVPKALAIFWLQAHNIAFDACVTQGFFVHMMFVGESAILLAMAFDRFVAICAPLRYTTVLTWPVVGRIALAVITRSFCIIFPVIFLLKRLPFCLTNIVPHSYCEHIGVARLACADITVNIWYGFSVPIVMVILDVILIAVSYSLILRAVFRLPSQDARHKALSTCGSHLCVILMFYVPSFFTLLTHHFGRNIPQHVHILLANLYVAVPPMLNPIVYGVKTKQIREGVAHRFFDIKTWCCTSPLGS
Procedure, shortened: as §1

[13] = target: T13, OR52B4 (Homo sapiens) (UniProt Q8NGK2)
T13 sequence (whole entry): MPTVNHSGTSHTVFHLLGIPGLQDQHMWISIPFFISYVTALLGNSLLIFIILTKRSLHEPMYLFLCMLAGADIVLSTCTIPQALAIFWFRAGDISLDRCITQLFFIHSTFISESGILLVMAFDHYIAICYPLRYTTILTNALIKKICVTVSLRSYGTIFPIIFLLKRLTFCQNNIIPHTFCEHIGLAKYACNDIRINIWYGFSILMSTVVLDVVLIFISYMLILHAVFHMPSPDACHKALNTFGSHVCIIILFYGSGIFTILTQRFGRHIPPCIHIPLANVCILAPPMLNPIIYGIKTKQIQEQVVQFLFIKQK
Procedure, shortened: as §1

[14] = target: T14, OR52B6 (Homo sapiens) (UniProt Q8NGF0)
T14 sequence (whole entry): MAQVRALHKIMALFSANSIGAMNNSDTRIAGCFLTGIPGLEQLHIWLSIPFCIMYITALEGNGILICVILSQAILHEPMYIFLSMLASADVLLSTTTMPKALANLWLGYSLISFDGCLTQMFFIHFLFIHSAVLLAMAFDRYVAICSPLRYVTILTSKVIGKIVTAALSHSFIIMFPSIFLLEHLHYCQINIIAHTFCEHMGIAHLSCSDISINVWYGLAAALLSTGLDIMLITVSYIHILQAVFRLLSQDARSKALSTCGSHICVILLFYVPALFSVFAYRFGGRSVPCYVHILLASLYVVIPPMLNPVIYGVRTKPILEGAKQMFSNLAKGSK
Procedure, shortened: as §1

[15] = target: T15, OR52D1 (Homo sapiens) (UniProt Q9H346)
T15 sequence (whole entry): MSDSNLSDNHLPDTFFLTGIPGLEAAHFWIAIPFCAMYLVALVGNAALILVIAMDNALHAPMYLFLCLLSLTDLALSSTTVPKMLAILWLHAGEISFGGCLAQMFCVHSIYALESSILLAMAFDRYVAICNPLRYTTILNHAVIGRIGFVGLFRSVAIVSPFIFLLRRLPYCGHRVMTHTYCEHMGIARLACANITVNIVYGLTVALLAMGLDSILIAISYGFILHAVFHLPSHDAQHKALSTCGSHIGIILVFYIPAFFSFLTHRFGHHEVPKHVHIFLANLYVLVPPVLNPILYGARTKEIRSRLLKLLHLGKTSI
Procedure, shortened: as §1

[16] = target: OR52E2 (Homo sapiens) (UniProt Q8NGJ4)
OR52E2 (Homo sapiens), sequence (Q8NGJ4 whole entry): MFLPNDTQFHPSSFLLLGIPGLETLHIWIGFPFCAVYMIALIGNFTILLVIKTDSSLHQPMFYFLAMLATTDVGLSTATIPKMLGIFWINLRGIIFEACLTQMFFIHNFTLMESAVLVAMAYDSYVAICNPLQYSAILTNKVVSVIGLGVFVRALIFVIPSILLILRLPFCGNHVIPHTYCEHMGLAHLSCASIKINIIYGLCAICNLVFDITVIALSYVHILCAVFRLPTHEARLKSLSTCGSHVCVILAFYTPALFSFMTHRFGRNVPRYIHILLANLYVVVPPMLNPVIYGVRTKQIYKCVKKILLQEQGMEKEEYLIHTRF
Procedure, shortened: as §1

[17] = target: OR52E4 (Homo sapiens) (UniProt Q8NGH9)
OR52E4 (Homo sapiens), sequence (Q8NGH9 whole entry): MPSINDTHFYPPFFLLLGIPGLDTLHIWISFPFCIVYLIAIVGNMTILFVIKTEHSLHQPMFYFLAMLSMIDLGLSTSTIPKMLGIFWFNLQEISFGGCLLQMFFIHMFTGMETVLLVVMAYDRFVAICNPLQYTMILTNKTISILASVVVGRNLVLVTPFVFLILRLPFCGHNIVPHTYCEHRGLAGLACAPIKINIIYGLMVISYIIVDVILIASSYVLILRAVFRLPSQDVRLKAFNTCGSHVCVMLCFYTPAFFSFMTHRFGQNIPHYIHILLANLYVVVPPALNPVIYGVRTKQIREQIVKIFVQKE
Procedure, shortened: as §1

[18] = target: OR52E5 (Homo sapiens) (UniProt Q8NH55)
OR52E5 (Homo sapiens), sequence (Q8NH55 whole entry): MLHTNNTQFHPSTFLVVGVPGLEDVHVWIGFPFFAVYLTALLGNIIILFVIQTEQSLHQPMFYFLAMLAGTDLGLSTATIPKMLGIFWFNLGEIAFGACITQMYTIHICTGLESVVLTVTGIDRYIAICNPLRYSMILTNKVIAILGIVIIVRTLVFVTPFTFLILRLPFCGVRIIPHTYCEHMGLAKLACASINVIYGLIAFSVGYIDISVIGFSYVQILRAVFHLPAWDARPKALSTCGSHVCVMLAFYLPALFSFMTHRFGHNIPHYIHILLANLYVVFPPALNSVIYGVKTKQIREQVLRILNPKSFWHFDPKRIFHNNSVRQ
Procedure, shortened: as §1

[19] = target: OR52E6 (Homo sapiens) (UniProt Q96RD3)
OR52E6 (Homo sapiens), sequence (Q96RD3 whole entry): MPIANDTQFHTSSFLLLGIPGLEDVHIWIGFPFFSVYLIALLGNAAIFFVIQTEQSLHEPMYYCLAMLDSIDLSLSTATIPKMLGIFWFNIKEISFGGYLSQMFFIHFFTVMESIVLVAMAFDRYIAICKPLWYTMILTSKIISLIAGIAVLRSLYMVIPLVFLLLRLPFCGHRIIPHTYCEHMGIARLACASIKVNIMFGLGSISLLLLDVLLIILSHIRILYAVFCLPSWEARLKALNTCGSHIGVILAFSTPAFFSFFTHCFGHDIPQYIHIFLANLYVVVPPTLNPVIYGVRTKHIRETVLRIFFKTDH
Procedure, shortened: as §1

[20] = target: OR52E1 (Homo sapiens) (UniProt Q8NGJ3)
OR52E1 (Homo sapiens), sequence (Q8NGJ3 whole entry): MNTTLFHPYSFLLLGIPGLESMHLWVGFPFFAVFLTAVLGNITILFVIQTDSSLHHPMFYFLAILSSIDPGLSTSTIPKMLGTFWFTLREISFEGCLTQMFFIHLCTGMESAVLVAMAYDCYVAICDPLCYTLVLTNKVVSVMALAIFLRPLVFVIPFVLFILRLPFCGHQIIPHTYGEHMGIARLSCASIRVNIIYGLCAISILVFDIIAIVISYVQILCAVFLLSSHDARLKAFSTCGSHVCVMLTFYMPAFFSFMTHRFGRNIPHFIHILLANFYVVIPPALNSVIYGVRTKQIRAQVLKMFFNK
Procedure, shortened: as §1
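Note: active if original authors judged signal statistically different from baseline.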

SMILES | odorant receptor agonist call [1] | odorant receptor agonist call [2] | odorant receptor agonist call [3] | odorant receptor agonist call [4] | odorant receptor agonist call [5] | odorant receptor agonist call [6] | odorant receptor agonist call [7] | odorant receptor agonist call [8] | odorant receptor agonist call [9] | odorant receptor agonist call [10] | odorant receptor agonist call [11] | odorant receptor agonist call [12] | odorant receptor agonist call [13] | odorant receptor agonist call [14] | odorant receptor agonist call [15] | odorant receptor agonist call [16] | odorant receptor agonist call [17] | odorant receptor agonist call [18] | odorant receptor agonist call [19] | odorant receptor agonist call [20]
CCCCCC1CCCC(=O)O1 (stereo unspecified) | inactive | inactive | inactive | inactive | inactive | inactive | inactive | inactive | inactive | inactive | inactive | inactive | inactive | inactive | active | inactive | inactive | inactive | inactive | –
CCCCCCOC(C)=O | – | – | inactive | – | – | – | – | – | – | – | – | – | – | – | – | – | – | – | – | –
CCCCC(=O)CC | – | – | inactive | – | – | – | – | – | – | – | – | – | – | – | – | – | – | – | – | –
CC(=O)c1c(C)c([N+](=O)[O-])c(C(C)(C)C)c([N+](=O)[O-])c1C | inactive | inactive | inactive | inactive | inactive | inactive | inactive | inactive | inactive | inactive | inactive | inactive | inactive | inactive | inactive | inactive | inactive | inactive | inactive | inactive
